The values that follow come from ChEMBL document CHEMBL1127636, “The development of cyclic sulfolanes as novel and high-affinity P2 ligands for HIV-1 protease inhibitors” (J Med Chem, 1994).

Assay [1] has as its system Human immunodeficiency virus 1. In words: Inhibition of HIV-1 in MT-4 human T-lymphoid cells infected with IIIb isolate. In kind it is functional. The following applies: Human immunodeficiency virus 1, T-lymphoid; read-out: CIC95. The method, boiled down: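 Unless otherwise indicated, each value is from a single determination (n = 1).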
The target in assay [2] is Human immunodeficiency virus type 1 protease (Human immunodeficiency virus 1, UniProt Q72874). In words: Inhibitory activity against HIV-1 protease.

Each structure is given as a SMILES string. Where only a bound is given, the exact number is not on record here.

A word on the IC50: it is the point on the concentration scale where inhibition reaches its midpoint. A higher IC50 goes with weaker potency. Take `CC(C)(C)NC(=O)[C@@H]1C[C@@H]2CCC[C@@H]2CN1C[C@@H](O)[C@H](Cc1ccccc1)NC(=O)O[C@H]1CCOC1`: in assay [1], the IC95 was 400 nM. 61 nM corresponded to half-maximal inhibition in assay [2] (IC50). `C[C@H]1[C@@H](OC(=O)N[C@@H](Cc2ccccc2)[C@H](O)CN2C[C@H]3CCCC[C@H]3C[C@H]2C(=O)NC(C)(C)C)CCS1(=O)=O`: the IC95 in assay [1] amounted to 200 nM.

Consider `C[C@@H]1CS(=O)(=O)C[C@@H]1OC(=O)N[C@@H](Cc1ccccc1)[C@H](O)CN1C[C@H]2CCCC[C@H]2C[C@H]1C(=O)NC(C)(C)C`, for which the IC95 in assay [1] is 800 nM. This compound also had an IC50 in assay [2] of 216 nM. With `CC(C)[C@@H]1[C@H](OC(=O)N[C@@H](Cc2ccccc2)[C@H](O)CN2C[C@H]3CCCC[C@H]3C[C@H]2C(=O)NC(C)(C)C)CCS1(=O)=O`, the IC95 in assay [1] worked out at 50 nM. Also, in assay [2], half-maximal inhibition (IC50) required 3.5 nM. With `C[C@@H]1[C@H](OC(=O)N[C@@H](Cc2ccccc2)[C@H](O)CN2C[C@H]3CCCC[C@H]3C[C@H]2C(=O)NC(C)(C)C)CCS1(=O)=O`, the IC95 in assay [1] was determined as 200 nM. `C[C@H]1[C@@H](OC(=O)N[C@@H](Cc2ccccc2)[C@H](O)CN2C[C@H]3CCC[C@H]3C[C@H]2C(=O)NC(C)(C)C)CCS1(=O)=O`: in assay [1], the IC95 worked out at 100 nM. Also, the IC50 in assay [2] came out at 12.6 nM. On to `CC(C)(C)NC(=O)[C@@H]1C[C@@H]2CCCC[C@@H]2CN1C[C@@H](O)[C@H](Cc1ccccc1)NC(=O)O[C@@H]1CCS(=O)(=O)C1`, for which the IC95 in assay [1] is greater than 800 nM. On the same count and under the same terms, under `CC[C@H]1[C@@H](OC(=O)N[C@@H](Cc2ccccc2)[C@H](O)CN2C[C@H]3CCCC[C@H]3C[C@H]2C(=O)NC(C)(C)C)CCS1(=O)=O` stands 400 nM.

On to `CC(C)(C)NC(=O)[C@@H]1C[C@@H]2CCCC[C@@H]2CN1C[C@@H](O)[C@H](Cc1ccccc1)NC(=O)O[C@H]1CCCS(=O)(=O)C1`, for which the half-inhibitory concentration (IC50) in assay [2] was found to be 1750 nM. Regarding `CCCC[C@H]1[C@@H](OC(=O)N[C@@H](Cc2ccccc2)[C@H](O)CN2C[C@H]3CCCC[C@H]3C[C@H]2C(=O)NC(C)(C)C)CCS1(=O)=O`, the IC95 in assay [1] stood at 400 nM. In addition, the IC50 in assay [2] was 14.9 nM.

On to `C[C@H]1CS(=O)(=O)C[C@H]1OC(=O)N[C@@H](Cc1ccccc1)[C@H](O)CN1C[C@H]2CCCC[C@H]2C[C@H]1C(=O)NC(C)(C)C`, for which the IC95 in assay [1] was 800 nM. This compound also gave an IC50 in assay [2] of 70 nM. The like results for `CCCC[C@@H]1[C@H](OC(=O)N[C@@H](Cc2ccccc2)[C@H](O)CN2C[C@H]3CCCC[C@H]3C[C@H]2C(=O)NC(C)(C)C)CCS1(=O)=O` were, in that order, 800 nM and 45.8 nM. For the compound `CC(C)(C)NC(=O)[C@@H]1C[C@@H]2CCCC[C@@H]2CN1C[C@@H](O)[C@H](Cc1ccccc1)NC(=O)O[C@H]1CCS(=O)(=O)[C@H]1C1CCCC1`, in assay [1], the IC95 came to 400 nM. Also, half-maximal inhibition in assay [2] (IC50) was put at 6.2 nM. The corresponding values for `CCC[C@@H]1[C@H](OC(=O)N[C@@H](Cc2ccccc2)[C@H](O)CN2C[C@H]3CCCC[C@H]3C[C@H]2C(=O)NC(C)(C)C)CCS1(=O)=O` are 800 nM and 20.1 nM. For the compound `CC(C)(C)NC(=O)[C@@H]1C[C@@H]2CCCC[C@@H]2CN1C[C@@H](O)[C@H](Cc1ccccc1)NC(=O)O[C@@H]1CCSC1`, half-maximal inhibition in assay [2] (IC50) required 220 nM. For the compound `CC(C)[C@@H]1[C@H](OC(=O)N[C@@H](Cc2ccccc2)[C@H](O)CN2C[C@H]3CCC[C@H]3C[C@H]2C(=O)NC(C)(C)C)CCS1(=O)=O`, the IC95 in assay [1] worked out at 100 nM. In assay [2], this compound registered a half-maximal inhibitory concentration (IC50) of 3 nM. As for `CC[C@@H]1[C@H](OC(=O)N[C@@H](Cc2ccccc2)[C@H](O)CN2C[C@H]3CCCC[C@H]3C[C@H]2C(=O)NC(C)(C)C)CCS1(=O)=O`, the IC95 in assay [1] worked out at 800 nM. Compound `CC(C)(C)NC(=O)[C@@H]1C[C@@H]2CCCC[C@@H]2CN1C[C@@H](O)[C@H](Cc1ccccc1)NC(=O)O[C@H]1CCSC1` displayed a half-inhibitory concentration (IC50) in assay [2] of 132 nM. In the case of `CCC[C@H]1[C@@H](OC(=O)N[C@@H](Cc2ccccc2)[C@H](O)CN2C[C@H]3CCCC[C@H]3C[C@H]2C(=O)NC(C)(C)C)CCS1(=O)=O`, the IC95 in assay [1] came out at 400 nM. This compound came in with an IC50 in assay [2] of 6.2 nM. `CC(C)(C)NC(=O)[C@@H]1C[C@@H]2CCC[C@@H]2CN1C[C@@H](O)[C@H](Cc1ccccc1)NC(=O)O[C@H]1CCS(=O)(=O)C1`: the IC95 in assay [1] is greater than 200 nM. In assay [2], this compound yielded an IC50 of 11.3 nM. The corresponding values for `C[C@@H]1C[C@H](OC(=O)N[C@@H](Cc2ccccc2)[C@H](O)CN2C[C@H]3CCCC[C@H]3C[C@H]2C(=O)NC(C)(C)C)CS1(=O)=O` are greater than 400 nM and 82 nM. On to `CC(C)(C)NC(=O)[C@@H]1C[C@@H]2CCCC[C@@H]2CN1C[C@@H](O)[C@H](Cc1ccccc1)NC(=O)O[C@H]1CCOC1`, for which the IC95 in assay [1] worked out at 800 nM.

With `CC(C)(C)NC(=O)[C@@H]1C[C@@H]2CCCC[C@@H]2CN1C[C@@H](O)[C@H](Cc1ccccc1)NC(=O)O[C@@H]1CCS(=O)(=O)[C@@H]1C1CCCC1`, the IC95 in assay [1] is 1500 nM. Moreover, in assay [2], the IC50 came out at 22.6 nM. The like results for `CC(C)(C)NC(=O)[C@@H]1C[C@@H]2CCCC[C@@H]2CN1C[C@@H](O)[C@H](Cc1ccccc1)NC(=O)O[C@H]1CCS(=O)(=O)C1` were, in that order, 364 nM and 76 nM. Consider `C[C@H]1OCC[C@H]1OC(=O)N[C@@H](Cc1ccccc1)[C@H](O)CN1C[C@H]2CCCC[C@H]2C[C@H]1C(=O)NC(C)(C)C`, for which the IC95 in assay [1] is 1600 nM.

`CC(C)(C)NC(=O)[C@@H]1C[C@@H]2CCCC[C@@H]2CN1C[C@@H](O)[C@H](Cc1ccccc1)NC(=O)O[C@@H]1CCCS(=O)(=O)C1`: the IC50 in assay [2] is 2070 nM. The same measure, in the same setting: under `CC(C)(C)NC(=O)[C@@H]1C[C@@H]2CCCC[C@@H]2CN1C[C@@H](O)[C@H](Cc1ccccc1)NC(=O)OC1CS(=O)(=O)C1` stands 104 nM.

As for `CC(C)[C@H]1[C@@H](OC(=O)N[C@@H](Cc2ccccc2)[C@H](O)CN2C[C@H]3CCCC[C@H]3C[C@H]2C(=O)NC(C)(C)C)CCS1(=O)=O`, the IC95 in assay [1] was 200 nM. On the same count and under the same terms, then `C[C@@H]1OCC[C@@H]1OC(=O)N[C@@H](Cc1ccccc1)[C@H](O)CN1C[C@H]2CCCC[C@H]2C[C@H]1C(=O)NC(C)(C)C`, with 400 nM. Consider `C[C@H]1C[C@@H](OC(=O)N[C@@H](Cc2ccccc2)[C@H](O)CN2C[C@H]3CCCC[C@H]3C[C@H]2C(=O)NC(C)(C)C)CS1(=O)=O`, for which the half-inhibitory concentration (IC50) in assay [2] stood at 1600 nM.
